CHOP inh: inhibitors of CHOP promoter induction, primary screen, cell-based, unfolded protein response, luciferase reporter | CHO-K1 CHOP-promoter luciferase, tunicamycin-induced, 15-18 h | inhibition, % at 10 µM | 3.8% of 220,000 active;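 active means compounds that reduced the stress-induced luciferase reporter signal by more than about 70% of percent inhibition, limit read from the data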;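 further: 0% = tunicamycin plus vehicle and 100% = wells without tunicamycin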
UPR CHOP act: activators of apoptotic CHOP UPR arm, primary screen, cell-based, CHO-CHOP luciferase reporter, luminescence, uHTS. UPR activation; percent of tunicamycin response over DMSO baseline. activation, % at 10 µM. 0.34% of 330,000 active;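 active means at 10 µM dose, activation of 40% or more, normalized to positive control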;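 further: 100% = tunicamycin at 10 µg/mL and 0% = DMSO alone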
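Test system: CHO-CHOP cells, stable luciferase reporter of PERK-eIF2a-CHOP signalling | Quantity: 500 CHO-CHOP cells per well | Buffer or medium: F12 plus 10% serum | Compound dosing: 10 µM single point, 0.5% DMSO | Schedule: 6 h compound treatment, 37 °C | Signal: Luciferase luminescence | Control set: Tunicamycin high control, DMSO low control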
XBP1 UPR activ: activators of adaptive XBP1 UPR arm, primary screen, cell-based, CHO-XBP1 luciferase reporter, luminescence, uHTS; IRE1-XBP1 UPR activation; percent of tunicamycin response, DMSO as zero; activation, % at 20 µM; 0.33% of 330,000 active; AID 463104, 2010;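 active means versus positive control, 20 µM dose yields 30% or more activation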;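 further: 100% = tunicamycin at 10 µg/mL and 0% = DMSO only wells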
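Material: CHO-XBP1 cells stably carrying IRE1-XBP1-driven luciferase reporter / Amount: 1000 cells per well / Compound: 20 µM, 1% DMSO / Times: 6 h treatment, 37 °C / Detection: luciferase luminescence / Measure: % activation of reporter signal versus tunicamycin and DMSO controls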
FXN GAA850 act: FXN promoter activators, primary screen, cell-based, luciferase luminescence, HEK293 lucGAA850. activation, % at 6 µM. AID 540364, 2011. 0.56% of 360,000 active. HEK293 lucGAA850 FXN promoter luciferase reporter, 24 h; percent of 10 µM SAHA response;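 active means activation above the average of all compounds screened plus 3 SD, cutoff fixed separately per campaign, cut at about 7.5% in these data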;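 further: 0% = DMSO wells and 100% = 10 µM SAHA wells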
CHOP confirm: retest of CHOP induction inhibitors, confirmation, cell-based; shares compounds with CHOP inh; CHO-CHOP promoter luciferase reporter, tunicamycin-induced, luminescence; inhibition, % at 10 µM; 45% of 2,100 active; AID 504437, 2011;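 active means mean of three repeat readings of reporter signal inhibition above a set limit, cut at about 70% in these data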;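 further: 0% = tunicamycin plus vehicle and 100% = wells lacking tunicamycin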
Starred values were filed as active, the others as inactive. This excerpt belongs to a sample that is enriched for hits.

Results for COc1cc(/C=C(/C#N)c2nc3ccccc3c(=O)[nH]2)ccc1O ?
CHOP inh: 102*; UPR CHOP act: 6; XBP1 UPR activ: 3; FXN GAA850 act: 2; CHOP confirm: 112*

How did CC(=O)Nc1cccc(-c2ccnc3c2CC(C)(C(=O)Nc2ccc(Cl)cc2)O3)c1 (configuration not stated) do in these assays?
FXN GAA850 act: -6

How did CCOC(=O)c1c(CC(C)C)csc1NC=O do in these assays?
CHOP inh: 99*; UPR CHOP act: -1; XBP1 UPR activ: 4; FXN GAA850 act: 5; CHOP confirm: 26

How did CCOC(=O)N1CCC(n2c(=S)[nH]c3cc(OCC)c(OCC)cc3c2=O)CC1 do in these assays?
CHOP inh: 101*; UPR CHOP act: 16; XBP1 UPR activ: 24; FXN GAA850 act: 1; CHOP confirm: 98*

How did CSc1nc(N)c2ncn([C@@H]3O[C@H](COP(=O)(O)OP(=O)(O)OP(=O)(O)O)[C@H](O)C3O)c2n1 (some centres not stated) do in these assays?
CHOP inh: 11

What do the screens show for `CC(NCc1ccc(OCc2ccc(Cl)cc2)cc1)C(O)c1ccccc1` (configuration not stated)?
CHOP inh: 105*; UPR CHOP act: 6; XBP1 UPR activ: 27; FXN GAA850 act: 0; CHOP confirm: 18

Results for COc1cc(F)ccc1-c1csc(C(C)(O)c2ccc(F)c(F)c2)n1 (configuration not stated) ?
FXN GAA850 act: 0

Results for O=[N+]([O-])c1ccc(-c2nc(C(Cl)Cl)c3ccccc3n2)cc1 ?
CHOP inh: 105*; UPR CHOP act: -7; XBP1 UPR activ: -4; FXN GAA850 act: -1; CHOP confirm: 124*

How did COC(=O)C1=C(C)N(c2ccc(Cl)cc2)/C(=C/c2cccs2)C1=O do in these assays?
CHOP inh: -17; UPR CHOP act: 4; XBP1 UPR activ: 1; FXN GAA850 act: 3

How did COc1cccc(CNc2nc3cc(-c4ccccc4C)sc3c(=O)n2C)c1OC do in these assays?
FXN GAA850 act: 1

Results for CCOC(=O)COc1ccccc1/C=C\[N+](=O)[O-] ?
CHOP inh: 107*; FXN GAA850 act: -11; CHOP confirm: 86*

How did CC12CCC(CC1O)C2C(=O)O (configuration not stated) do in these assays?
FXN GAA850 act: 0

How did COC(=O)c1ccc2c(=O)n(CCCCCC(=O)N3CCN(c4ccccc4)CC3)c(=O)[nH]c2c1 do in these assays?
CHOP inh: 105*; UPR CHOP act: -6; XBP1 UPR activ: -4; FXN GAA850 act: -1; CHOP confirm: 113*

Results for CCC1C/C(=C\c2cc(OC)c(OC)cc2OC)C(=O)/C(=C/c2cc(OC)c(OC)cc2OC)C1 (configuration not stated) ?
FXN GAA850 act: -1

How did Nc1ccc2c(c1)C(=O)C(=O)c1ccccc1-2 do in these assays?
UPR CHOP act: -8; XBP1 UPR activ: -8; FXN GAA850 act: -15; CHOP confirm: 140*

What do the screens show for `COC(=O)N1CCCCC1c1cc(C(=O)NCc2ccccc2)no1` (configuration not stated)?
FXN GAA850 act: 0

How did Cc1cc(NC(=O)c2sc(Nc3ccc(F)c(Cl)c3)nc2N)no1 do in these assays?
CHOP inh: 100*; UPR CHOP act: 2; XBP1 UPR activ: 0; FXN GAA850 act: 3; CHOP confirm: -32

What do the screens show for `CN=C(Nc1cc(Cl)ccc1Cl)SC1CC(=O)N(c2ccc(C(=O)OC)cc2)C1=O` (configuration not stated)?
CHOP inh: 105*; UPR CHOP act: -1; XBP1 UPR activ: -4; FXN GAA850 act: -2; CHOP confirm: 5

What do the screens show for `COc1ccc(-c2cnc3c(NC(C)=O)cc(-c4ccc(C(=O)N5CCOCC5)cc4)cn23)cc1OC`?
FXN GAA850 act: -2

How did O=c1[nH]c(=O)n(C2CCCCCC2)c(O)c1C=NCc1ccc(F)cc1 do in these assays?
CHOP inh: 107*; UPR CHOP act: 0; XBP1 UPR activ: 1; FXN GAA850 act: -1; CHOP confirm: 41

Results for CN1C(=O)CSC1=NCC12CC3CC(CC(C3)C1)C2 ?
CHOP inh: 105*; UPR CHOP act: 0; XBP1 UPR activ: -5; FXN GAA850 act: 2; CHOP confirm: 7

What do the screens show for `O=C1C(=O)c2ccc(-c3ccccc3)cc2-c2ccccc21`?
CHOP inh: 109*; UPR CHOP act: -9; XBP1 UPR activ: -7; FXN GAA850 act: -3; CHOP confirm: 140*

What do the screens show for `CCCN(C)C[C@@H]1Oc2ncc(Br)cc2C(=O)N([C@@H](C)CO)C[C@H]1C`?
FXN GAA850 act: -1

Results for Cc1cccc(Nc2nc(N)c([N+](=O)[O-])c(N3CCC(C)CC3)n2)c1 ?
CHOP inh: 104*; UPR CHOP act: 2; XBP1 UPR activ: 4; FXN GAA850 act: 6; CHOP confirm: 30

How did COc1ccc2cc(CN(CCc3ccccc3)Cc3nnnn3Cc3ccco3)c(=O)[nH]c2c1 do in these assays?
CHOP inh: 20; UPR CHOP act: -2; XBP1 UPR activ: -6; FXN GAA850 act: 3

Results for CCOc1ccc(-c2nc(N)ncc2Oc2cccc(OC)c2)c(O)c1 ?
CHOP inh: 110*; UPR CHOP act: 0; XBP1 UPR activ: 3; FXN GAA850 act: -2; CHOP confirm: 25

What do the screens show for `COc1ccc(CCNC(=O)c2cc(-c3ccncc3)nc3c(Cl)cccc23)cc1OC`?
CHOP inh: 13; UPR CHOP act: -2; XBP1 UPR activ: 0; FXN GAA850 act: 0

Results for COc1ccc(C(NC(=O)C2CCN(CCOc3ccc(Cl)cc3)CC2)c2cccs2)cc1 (configuration not stated) ?
FXN GAA850 act: 1

How did Cc1cccc(N2CCN(C(=O)CS(=O)(=O)Cc3nc(-c4ccccc4F)oc3C)CC2C)c1 (configuration not stated) do in these assays?
CHOP inh: 98*; UPR CHOP act: 0; XBP1 UPR activ: -3; FXN GAA850 act: 0; CHOP confirm: 80*

How did CNc1nc(Nc2ccc(C)cc2C)c2sccc2n1 do in these assays?
FXN GAA850 act: 2

Compound activity as filed in PubChem BioAssay.
